In article PMC6679735 (Biochimica et biophysica acta. Molecular and cell biology …, 2019):
Where two headings read alike, the source gives them in different places. Values belong to the compound of their own block, whether it stands above or below them.

What was measured:
Npc1^I1061T/I1061T mice [1] = experiment: Lipidomic profiling of liver and brain after six-week treatment; type: in vivo, mouse; conditions: six weeks weekly treatment, versus vehicle
histone H3 [2] = experiment: Acute histone H3 acetylation in liver by western blot, 1 h after single dose; type: in vivo, C57BL/6J mice; conditions: one hour post single injection, versus vehicle
NPC1 cat model = conditions: 4000 mg/kg HPβCD; cited from earlier work
NPC1 patients = conditions: Phase 1/2a trial; cited from earlier work
[3] = Maximum drug concentration of HPβCD after a peripheral dose; type: in vivo; conditions: peripheral dose of 4000 mg/kg HPβCD with PEG400/DMSO; extrapolated
[4] = direct CNS administration; cited from earlier work
[5] = tested on: human NPC1^I1061T fibroblasts; experiment: Filipin LSO compartment ratio dose response in fibroblasts; type: cell-based; conditions: 72 h, 40 nM to 10 μM
How it was run: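 Human fibroblasts in MEM with 5% FBS, seeded in 384-well plates at 450 cells/well and incubated overnight. Test compound added at 40 nM–10 μM final; DMSO control on each plate. After 72 h, cells were PBS-washed, fixed in 1.5% PFA, and stained with 50 μg/ml filipin plus Draq5. Automated imaging at four sites/well gave the LSO compartment ratio, normalised to DMSO. Four wells per condition, three experiments.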

[6] = type: in vivo, C57BL/6J mice
How it was run: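 Five-week-old male C57BL/6J mice received a single i.p. injection (10 μL/g). Plasma, liver and brain were harvested at 0.25, 1, 2, 4 and 7 h, n=4 per time point. Analyte was measured by LC-MS/MS on a C18 column with a d5-labelled internal standard and eight duplicate calibrators. Non-compartmental parameters used mean concentrations of 3–4 mice per time point; AUC by the linear trapezoidal method.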

Npc1^I1061T/I1061T mice [7] = type: in vivo, mouse; conditions: liver; six weeks treatment, versus vehicle
How it was run: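 Mice were dosed i.p. at 10 μL/g from four weeks of age, weekly for six weeks (one arm three times weekly). HPβCD was 2000 mg/kg (4000 mg/kg in the 3x/wk arm). Saline perfusion 1 h after the last dose. PFA-fixed liver was cut at 35 μm on a vibratome and stained with 0.005% filipin in PBS, with a DMSO-only control. Two blinded reviewers scored hepatocyte staining 0–5.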

Npc1^nmf164 mice = conditions: 150mg/kg vorinostat in PEG/DMSO vehicle; cited from earlier work
NPC1^I1061T protein = type: in vivo, mouse; conditions: six weeks treatment, versus vehicle
[8] = tested on: murine embryonic fibroblasts and human fibroblasts expressing the NPC1^I1061T protein; conditions: cited from earlier work
[9] = tested on: bone marrow-derived macrophages from Npc1^I1061T/I1061T mice; experiment: Filipin LSO assay in bone marrow-derived macrophages; type: cell-based, mouse
histone H3 [10] = experiment: Histone H3 acetylation in liver and brain after six-week treatment; type: in vivo, Npc1^I1061T/I1061T mice; conditions: end of six-week treatment, one hour after final dose
How it was run: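 Four-week-old mice were dosed weekly i.p. at 10 μL/g for six weeks and harvested 1 h after the final dose. Frozen cortex was homogenised in TNEN buffer (pH 8) with protease inhibitors and 1 mM PMSF, then spun at 10,000 × g for 10 min at 4°C. Equal protein was run on 4–12% Bis-Tris gels and blotted with anti-H3 (1:10,000) and anti-acetyl-H3 (1:1000). Hsp90 was the loading control; detection by chemiluminescence.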

[11] = male, C57BL/6J, mouse, brain, ip, 50 mg/kg
[12] = male, C57BL/6J, mouse, liver, ip, 50 mg/kg
[13] = male, C57BL/6J, mouse, plasma, ip, 50 mg/kg

Compound: CC(=O)Nc1ccc(C(=O)Nc2ccccc2N)cc1 [CI994]
- Lipid storage in liver (lipidomics, sphingolipid and sterol species) (Npc1^I1061T/I1061T mice [1]): none of the treatment groups administered formulations containing vorinostat, CI994, or IVA alone showed evidence of lipid reduction

- Maximum drug concentration achieved [3]: ~ 15 μM
Compound: CC(O)COC[C@H]1O[C@@H]2O[C@H]3[C@H](O)[C@@H](O)[C@@H](O[C@H]4[C@H](O)[C@@H](O)[C@@H](O[C@H]5[C@H](O)[C@@H](O)[C@@H](O[C@H]6[C@H](O)[C@@H](O)[C@@H](O[C@H]7[C@H](O)[C@@H](O)[C@@H](O[C@H]8[C@H](O)[C@@H](O)[C@@H](O[C@H]1[C@H](O)[C@H]2O)O[C@@H]8COCC(C)O)O[C@@H]7COCC(C)O)O[C@@H]6COCC(C)O)O[C@@H]5COCC(C)O)O[C@@H]4COCC(C)O)O[C@@H]3COCC(C)O (stereo partly drawn) [HPβCD, 2-hydroxypropyl-β-cyclodextrin]
- Liver histone H3 acetylation (acetylated H3 / total H3) (histone H3 [2]): did not increase H3 acetylation acutely
- Toxicity of peripheral dose (NPC1 cat model): toxic in the NPC1 cat model
- Neurodegenerative disease progression (NPC1 patients): effective in slowing neurodegenerative disease progression
- Drug concentration achieved in CSF [4]: 1000 µM

Compound: O=C(O)CCCCCCC(=O)Nc1ccccc1 [IVA, 8-oxo-8-(phenylamino)octanoic acid]
- Liver histone H3 acetylation (acetylated H3 / total H3) (histone H3 [2]): No increase in acetylation
- Effect on lysosomal cholesterol storage (filipin LSO compartment ratio) [5]: had no effect on cholesterol storage
- Lipid storage in liver (lipidomics, sphingolipid and sterol species) (Npc1^I1061T/I1061T mice [1]): none of the treatment groups administered formulations containing vorinostat, CI994, or IVA alone showed evidence of lipid reduction

- Vorinostat Cmax, brain ([6]; brain, single i.p. dose): 1.163 µg/mL
- Vorinostat Cmax, liver ([6]; liver, single i.p. dose): 0.209 µg/mL
- AUC(0-t) [6, 11]: 1.24 µg·h/mL
- Tmax [6, 11]: 15 min
- AUC(0-t) [6, 12]: 0.513 µg·h/mL
- Tmax [6, 12]: 15 min
- AUC(0-inf) [6, 13]: 7.6 µg·h/mL
- AUC(0-t) [6, 13]: 7.54 µg·h/mL
- Cmax [6, 13]: 10.5 µg/mL
- Tmax [6, 13]: 15 min
- half-life [6, 13]: 40.8 min
Compound: O=C(CCCCCCC(=O)Nc1ccccc1)NO [vorinostat, suberoylanilide hydroxamic acid]
- Liver histone H3 acetylation (acetylated H3 / total H3) (histone H3 [2]): Increased histone 3 acetylation
- Effect on lysosomal cholesterol storage (filipin LSO compartment ratio) [5]: reduces lysosomal cholesterol
- Lipid storage in liver (lipidomics, sphingolipid and sterol species) (Npc1^I1061T/I1061T mice [1]): modest reduction in only a single lipid species (MCer 24:0)
- Hepatocyte filipin staining (cholesterol storage) (Npc1^I1061T/I1061T mice [7]): did not alter cholesterol levels
- Efficacy on disease progression, life span, or weight loss (Npc1^nmf164 mice): did not show efficacy
- Liver pathology and function (Npc1^nmf164 mice): limited improvement in liver pathology and function
- NPC1 mutant protein expression and lipid accumulation (Npc1^nmf164 mice): remained unchanged
- NPC1^I1061T protein expression in liver (NPC1^I1061T protein): reduction of NPC1 protein
- Cholesterol storage [8]: effective in reducing cholesterol storage
- Reduction of cholesterol accumulation in differentiated macrophages ([9]; 4 nM to 10 μM, 48h or 72h): not effective at reducing the cholesterol accumulation
- Cholesterol accumulation in LSOs (filipin intensity) at 330 nM ([9]; 330 nM, normalized to DMSO treated cells): slight decrease in cholesterol accumulation
- Concentration toxic to BMMs ([9]; 48h or 72h treatment): above 1 μM
- Ratio of acetylated histone H3 to total histone H3 in brain (histone H3 [10]; brain): showed an increase in the ratio
- Ratio of acetylated histone H3 to total histone H3 in liver (histone H3 [10]; liver): significant increase in the ratio of acetylated histone H3 relative to total histone H3
